E-sel inducer: E-selectin induction in HUVECs, primary screen, imaging, HUVEC, immunofluorescence imaging, single point | activation, % at 7.58 µM | 0.37% of 260,000 active | normalized: neutral wells 0, TNF-alpha wells 100;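 active means mean E-selectin-positive cell signal at least 10% of the positive control, reached in at least 60% of replicates, without over 20% cell loss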
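Read-out basis: % PE-positive cells; Test system: HUVEC primary endothelial cells; Technique: immunofluorescence imaging; Dosing: single-point compound dose.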
GSIS activator: GLuc luminescence reporter in INS-1E cells, primary screen for activators of glucose-dependent secretion of insulin | INS-1E GLuc reporter insulin secretion, 2-3 h | activation, % at 16.6 µM | AID 743287, 2014 | 0.61% of 370,000 active;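 active means lowest replicate activation of at least 40%, so every replicate reaches that level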;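 further: 0% = median of neutral control wells and 100% = median of IBMX positive control wells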
Ecoli rRNA inh: reduced GFP signal of wild-type E. coli, primary screen, bacterial rRNA inhibitor project, GFP/RFP fluorescence, OD600, single point | GFP signal change (wild-type ribosome), % (concentration not given with the values) | E. coli WT GFP vs humanized-ribosome RFP mutants, 24 h; active compounds read low; DMSO median 0, no signal -100 | 1.6% of 350,000 active;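 active means significant combined selectivity score with lowered wild-type GFP, culture density cut under 30%, mutant RFP and density less affected; inactive means any of these conditions unmet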
MLL AF4-AF9 inh: inhibitors of AF4 peptide binding to AF9, primary screen, biochemical, AlphaScreen, biotin-AF4 peptide, FLAG-AF9, single point | Protein AF-9 (Homo sapiens), P42568 | inhibition, % at 10 µM | 0.47% of 350,000 active;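 active means every replicate reaching a set inhibition limit, whatever the replicate mean, cut at about 25% in these data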;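 further: 0% = plate neutral control median and 100% = total signal loss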
RAD52 anneal inh: RAD52 DNA annealing inhibitors, primary screen, biochemical, FRET, single point, set 2; 0.46% of 360,000 active; AID 651710, 2012; recombinant RAD52 DNA annealing, FRET fluorescence; inhibition, % at 18.7 µM; DNA repair protein RAD52 homolog (Homo sapiens), P43351;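 active means every replicate showing at least 50% inhibition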
Target sequence (P43351 whole entry, looked up): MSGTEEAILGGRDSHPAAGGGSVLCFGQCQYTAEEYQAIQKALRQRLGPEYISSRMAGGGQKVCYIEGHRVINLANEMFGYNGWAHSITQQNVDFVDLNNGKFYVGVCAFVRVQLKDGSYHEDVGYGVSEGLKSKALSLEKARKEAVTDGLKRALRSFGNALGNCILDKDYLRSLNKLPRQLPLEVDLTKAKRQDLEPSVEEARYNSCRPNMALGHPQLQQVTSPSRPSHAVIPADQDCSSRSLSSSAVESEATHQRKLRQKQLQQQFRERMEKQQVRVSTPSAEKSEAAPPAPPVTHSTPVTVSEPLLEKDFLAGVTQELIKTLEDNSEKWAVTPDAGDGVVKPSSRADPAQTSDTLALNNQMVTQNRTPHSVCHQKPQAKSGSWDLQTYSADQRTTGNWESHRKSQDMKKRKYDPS
RAD54 inh: inhibitors of human RAD54 branch migration, primary screen, biochemical, fluorescence, single point | DNA repair and recombination protein RAD54-like (Homo sapiens), Q92698 | RAD54 Holliday junction branch migration, FAM/BHQ fluorescence | inhibition, % at 10.4 µM | 0.14% of 360,000 active;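 active means mean normalized replicate activity at least 40 and at least half of replicates scoring 40 or more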;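 further: 0% = median of neutral control wells and 100% = median of positive control wells; inhibitors cause a drop in the FAM fluorescence signal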
* hit, by the source's call; ? = inconclusive; nt = no result given. This is a sample that favours compounds with a hit; in the whole collection about 2.6% have one here.

SMILES	E-sel inducer	GSIS activator	Ecoli rRNA inh	MLL AF4-AF9 inh	RAD52 anneal inh	RAD54 inh
COc1ccccc1CNC(=O)C[C@@H]1CC[C@H](NC(=O)CC2CC2)[C@H](CO)O1	-1	12	-1	-1	-10	-3
CC(C)Cc1nc2ccccc2[nH]1	0	5	14	-6	-17	2
CC(C)(C)c1ccc(C(=O)N2CCNCC2)cc1	nt	nt	nt	nt	nt	5
O=C(COc1cccnc1[N+](=O)[O-])N1N=C(c2ccc(Cl)cc2)CC1c1ccco1 (stereo unspecified)	nt	-2	-20*	6	-10	nt
Cc1c(NC(=O)/C(C#N)=C/c2c(Oc3ccccc3)nc3ccccn3c2=O)c(=O)n(-c2ccccc2)n1C	nt	45*	nt	nt	nt	nt
COc1cccc(NC(=O)Nc2ccc3c(c2)C(=O)N(C)C[C@H](OC)[C@@H](C)CN(C)[C@@H](C)CO3)c1	0	0	1	9	79*	2
CC(C)C(=O)NNC(=O)c1csc(CS(=O)(=O)c2ccc(Cl)cc2)n1	nt	nt	2	2	-5	nt
O=S(=O)(Nc1ccc(Cl)cn1)c1ccc(Cl)cc1	0	-3	6	-5	-7	nt
COc1ccc(OCC2c3cc(OC)c(OC)cc3CCN2C(=O)C(C)C)cc1 (stereo unspecified)	0	30	-24*	-4	-17	nt
COc1ccc(N2CCN(C3CCCN(S(=O)(=O)c4ccc(C)cc4C)C3)CC2)cc1 (stereo unspecified)	nt	7	-2	32*	-15	-16
C[C@@H]1CN([C@@H](C)CO)C(=O)c2cc(NC(=O)NC3CCCCC3)ccc2O[C@H]1CN(C)Cc1ccc(Cl)c(Cl)c1	0	3	-2	1	6	-5
Cc1ccccc1OCC(=O)Nc1ccc2[nH]ncc2c1	nt	-7	-21*	-14	-22	1
CCN(C(=O)C12CC3CC(CC(C3)C1)C2)C1CCS(=O)(=O)C1 (stereo unspecified)	0	59*	4	1	-10	-2
CCOC(=O)C1(Cc2ccccc2C)CCCN(C(=O)c2cc(CC)nn2C)C1 (stereo unspecified)	4	-19	-15	0	-12	nt
CCc1cccc(NC(=O)CCc2c(C)nn(-c3ccc(N4CCCCC4)nn3)c2C)c1	0	-34	-32*	0	-1	0
COc1ccc(NC(=O)Nc2ccc3c(c2)C(=O)N([C@@H](C)CO)C[C@H](C)[C@@H](CN(C)Cc2ccc(C(F)(F)F)cc2)O3)cc1	0	9	4	1	21	3
CCCOc1ccc(/C=N/NC(=O)C(=O)Nc2ccccn2)cc1	nt	52*	nt	nt	nt	9
O=C(NCCc1cccs1)c1ccc(CS(=O)Cc2ccc(Cl)cc2)o1 (stereo unspecified)	11	-8	-24*	2	-3	-1
COc1ccccc1OC(=O)CCN1c2ccccc2Sc2ccccc21	nt	-31	nt	nt	nt	nt
CCOC(=O)c1c(S(=O)(=O)NCCc2ccc(OC)c(OC)c2)c(C)n(C)c1C	nt	51*	1	-2	-9	-4
CCOC(=O)CCCCC(=O)c1[nH]c(=O)[nH]c1CSc1nc(-c2ccccc2)c(C#N)c(=O)[nH]1	nt	9	7	?	-16	0
Cc1ccc(NC(=S)Nc2ccc(Cl)c(Cl)c2)c(OC(F)F)c1	2	10	-41*	3	-6	nt
O=C(CN(Cc1ccc(F)cc1)C(=O)CNS(=O)(=O)c1ccc(F)cc1)NCc1ccco1	30*	19	-1	1	-8	-1
CCOC(=O)C1(Cc2ccccc2C)CCCN(C(=O)c2ccnn2C)C1 (stereo unspecified)	114*	-11	-2	0	5	-1
CCOC(=O)Cn1c(=O)oc2cc(S(=O)(=O)N(C)c3cccc(C)c3)ccc21	3	-23	-22*	-2	-89	nt
SMILES	E-sel inducer	GSIS activator	Ecoli rRNA inh	MLL AF4-AF9 inh	RAD52 anneal inh	RAD54 inh
OC(CNCCc1ccc(C(F)(F)F)cc1)COC(c1ccccc1)c1ccccc1 (stereo unspecified)	0	365*	-68	3	11	7
COc1ccc(C(=O)Nc2nnc(-c3cccs3)s2)cc1	nt	72*	nt	nt	nt	13
c1ccc2oc(-c3[nH]ncc3CN(Cc3ccncc3)CC3CCCO3)cc2c1 (stereo unspecified)	0	3	-11	2	-20	7
COc1cc2c(cc1OC)CN(C(=O)/C=C/c1ccc([N+](=O)[O-])cc1)CC2	nt	3	-17*	4	-2	-5
CN(C)CC(=O)Nc1ccc2c(c1)[C@H]1C[C@H](CC(=O)N(C)C)O[C@@H](CO)[C@H]1O2	nt	8	3	nt	nt	nt
CO[C@H]1CN(C)C(=O)c2ccc(NC(=O)c3cc(C)on3)cc2OC[C@H](C)N(C(C)=O)C[C@@H]1C	0	3	1	1	-7	nt
COc1cnc(-c2ccccc2)c(-c2ccccc2)n1	4	25	-32*	nt	-11	-6
COc1ccc(CNC(=S)Nc2ccc3nc(N4CCOCC4)cc(C)c3c2)cc1	nt	7	-31	-2	-9	nt
O=C(Nc1cccc(Cl)c1)Nc1cccc(Cl)c1	nt	nt	nt	nt	nt	-3
C(=C\c1ccc(C2[C@@H]3CN(Cc4ccccn4)C[C@H]2N3)cc1)/c1ccccc1 (stereo partly specified)	0	-28	-59	20	42	nt
O=C(Nc1ccc(F)cc1)N[C@@H]1C[C@@H]2O[C@@H](CO)CC[C@@H]2O[C@@H]1CCc1ccc(-c2ccccc2)cc1	nt	nt	nt	0	1	nt
Cc1cc(C)n(-c2nc(SCC(=O)O)c3c4c(sc3n2)COC(C)(C)C4)n1	0	43*	-40	-2	-6	nt
C[C@@H]1CN([C@@H](C)CO)C(=O)c2cc(NC(=O)Cc3cn(C)c4ccccc34)ccc2O[C@@H]1CN(C)S(=O)(=O)c1cccs1	nt	-10	-2	-2	-3	-3
C/C=C/c1ccc2c(c1)O[C@@H](CN(C)C(=O)NCCC)[C@H](C)CN([C@@H](C)CO)S2(=O)=O	0	4	2	-1	1	6
CC(C)NC(=O)C1(C)CSCC(=O)N1CCCN1CCOCC1 (stereo unspecified)	0	26	2	nt	-13	nt
S=c1[nH]c2cc(Cl)ccc2s1	nt	-60	-26*	2	-16	nt
CC(C)Sc1nc2c(cnn2-c2ccc(F)cc2)c(=O)[nH]1	0	15	0	-4	-3	-3

Bioassay records deposited in PubChem BioAssay by Broad Institute.
